Assay results of several laboratories.
Compare with care: the assays were run in different laboratories. pEC50, pIC50: −log10 of the molar value.

| SMILES | target or system | test | system | setting | endpoint | value |
| --- | --- | --- | --- | --- | --- | --- |
| N.N.[Cl][Pt][Cl] | RS4-11 | cell growth or viability, ATP luminescence | – | 10 µM, 72 h | inhibition | 100% |
| C[C@@H]1CC[C@H]2[C@@H](C)C(=O)O[C@@H]3O[C@@]4(C)CC[C@@H]1[C@]32OO4 | Plasmodium falciparum | parasite growth | K1 | drug-resistant strain, blood stage | pIC50 | 9.22 |
| N=C(CC(O)c1cc2c(F)cc(F)cc2c2cc(C(F)(F)F)ccc12)Nc1nnc(-c2ccc(F)cc2)o1 (stereo not drawn) | Plasmodium falciparum | parasite growth, ELISA | 3D7 | 72 h, blood stage | pIC50 | < 4.43 |
| CCN1CCN(Cc2ccc(Nc3nc4ccc(Oc5ccnc(NC(=O)C6CCN(C)CC6)c5)cc4n3C)cc2C(F)(F)F)CC1 | Plasmodium falciparum | parasite growth, SYBR Green | 3D7 | blood stage | pEC50 | 6.68 |
| COc1ccc2cc1Oc1ccc(cc1)C[C@H]1c3c(cc4c(c3Oc3cc5c(cc3OC)CCN(C)[C@@H]5C2)OCO4)CCN1C | Plasmodium falciparum | parasite growth | DD2 | drug-resistant strain, blood stage | pIC50 | 6.87 |
| N#Cc1ccc(NC(=N)CC(O)c2cc3c(F)cc(F)cc3c3cc(C(F)(F)F)ccc23)cc1 (stereo not drawn) | Plasmodium falciparum | parasite growth, ELISA | 3D7 | 72 h, blood stage | pIC50 | 7.61 |
| CO[C@H]1C[C@H](O[C@@H]2/C(C)=C/C[C@@H]3C[C@@H](C[C@]4(CC[C@H](C)[C@@H](C5CCCCC5)O4)O3)OC(=O)[C@@H]3C=C(C)/C(=N/O)[C@H]4OC/C(=C\C=C\[C@@H]2C)[C@]43O)O[C@@H](C)[C@@H]1O | Plasmodium falciparum | parasite growth | K1 | drug-resistant strain, blood stage | pIC50 | 6.51 |
| CC(C)C[C@H](NC(=O)[C@H](CC(C)C)NC(=O)[C@H](CCCCN)NC(=O)[C@H](CCCCN)NC(=O)[C@H](CC(C)C)NC(=O)[C@H](CC(C)C)NC(=O)[C@H](CCCCN)NC(=O)[C@H](CCCCN)NC(=O)[C@H](CC(C)C)NC(=O)[C@H](CCC(=O)O)NC(=O)[C@H](CCCCN)NC(=O)[C@H](CCCCN)NC(=O)[C@H](CC(C)C)NC(=O)[C@@H](N)CC(C)C)C(N)=O | HCCC9810 | cell growth or viability, CCK-8 | – | – | pIC50 | 5.03 |
| CC(=O)N[C@H]1[C@@H](O[C@@H]2O[C@H](C[C@@H](O)[C@H]3O[C@@H](n4ccc(=O)[nH]c4=O)[C@H](O)[C@@H]3O)[C@H](O)[C@H](O)[C@H]2NC(=O)/C=C/CCCCCCCCCC(C)C)O[C@H](CO)[C@@H](O)[C@@H]1O | MDA-MB-453 | cell growth or viability, WST-1 | – | – | pIC50 | 6.80 |
| N=C(CC(O)c1cc2c(F)cc(F)cc2c2cc(C(F)(F)F)ccc12)Nc1nc2ccccc2[nH]1 (stereo not drawn) | Plasmodium falciparum | parasite growth, ELISA | 3D7 | 72 h, blood stage | pIC50 | 5.25 |
| CC(C)C[C@H](NC(=O)[C@H](CC(C)C)NC(=O)[C@H](CCCCN)NC(=O)[C@H](CCCCN)NC(=O)[C@H](CC(C)C)NC(=O)[C@H](CC(C)C)NC(=O)[C@H](CCCCN)NC(=O)[C@H](CCCCN)NC(=O)[C@H](CCC(=O)O)NC(=O)[C@H](CC(C)C)NC(=O)[C@H](CCCCN)NC(=O)[C@H](CCCCN)NC(=O)[C@H](CC(C)C)NC(=O)[C@@H](N)CC(C)C)C(N)=O | HCCC9810 | cell growth or viability, CCK-8 | – | – | pIC50 | 3.49 |
| Cc1ccc(N(CC2=NCCN2)c2cccc(O)c2)cc1 | Plasmodium falciparum | parasite growth | K1 | drug-resistant strain, blood stage | pIC50 | 3.72 |
| CC(C)C[C@H](NC(=O)[C@H](CC(C)C)NC(=O)[C@H](CCCCN)NC(=O)[C@H](CCCCN)NC(=O)[C@H](CC(C)C)NC(=O)[C@H](CC(C)C)NC(=O)[C@H](CCCCN)NC(=O)[C@H](CCCCN)NC(=O)[C@H](CC(C)C)NC(=O)[C@H](CC(C)C)NC(=O)[C@H](CCCCN)NC(=O)[C@H](CCCCN)NC(=O)[C@H](CC(C)C)NC(=O)[C@@H](N)CCC(=O)O)C(N)=O | HCCC9810 | cell growth or viability, CCK-8 | – | – | pIC50 | 5.05 |
| Cc1cccc(F)c1NC(=N)CC(O)c1cc2c(F)cc(F)cc2c2cc(C(F)(F)F)ccc12 (stereo not drawn) | Plasmodium falciparum | parasite growth, ELISA | 3D7 | 72 h, blood stage | pIC50 | 7.88 |
| CCN(CC)CCOc1ccc2c(c1)C(=O)c1cc(OCCN(CC)CC)ccc1-2 | Plasmodium falciparum | parasite growth | K1 | drug-resistant strain, blood stage | pIC50 | 6.30 |
